# Reference: ChEMBL document CHEMBL3244330, “Structure--activity relationships of n-substituted dopamine and 2-amino-6,7-dihydroxy-1,2,3,4-tetrahydronaphthalene analogues: behavioral effects in lesioned and reserpinized mice” (J Med Chem, 1979)
# Activity calls are given as the source filed them. No cut-off for these calls is given here.
# Key:
# Mus musculus [1] = experiment: Postural effect on caudectomized Swiss albino mouse assessed as latency to onset time of asymmetric postural effect at 90.8 mg/kg, ip; format: functional, organism-based; design: dose 90.8 mg/kg
# Procedure, shortened: (§1)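 Male Swiss albino Hale-Stoner mice with a right caudectomy made by suction. A lesion was accepted if the mouse responded to apomorphine 4 weeks after surgery. Compounds were dissolved in 0.9% saline and injected ip at random into groups of six, with a maximum dose of 0.348 mmol/kg. 18 mice were used per compound, and mice were retested after 5–6 day intervals. Onset and duration of the asymmetric posture are reported as mean ± SE from six animals.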
# Mus musculus [2] = experiment: Postural effect on caudectomized Swiss albino mouse assessed as time duration of asymmetric posture at 68.4 mg/kg, ip; format: functional; details: route intraperitoneal
# Procedure, shortened: (§2)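 Male Swiss albino Hale-Stoner mice given a right caudectomy by suction. The lesion counted as successful if the mice reacted to apomorphine 4 weeks later. Drug was given ip in 0.9% saline, up to 0.348 mmol/kg, to randomised groups of six, with 5-6 days before reuse. Onset and duration of asymmetric posture are reported as mean ± SE from six animals.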
# Mus musculus [3] = experiment: Postural effect on caudectomized Swiss albino mouse assessed as time duration of asymmetric posture at 34.2 mg/kg, ip; format: functional; details: route intraperitoneal; procedure, shortened: as §1
# Mus musculus [4] = experiment: Postural effect on caudectomized Swiss albino mouse assessed as latency to onset time of asymmetric postural effect at 68.4 mg/kg, ip; format: functional; details: route intraperitoneal; procedure, shortened: as §1
# Mus musculus [5] = experiment: Reversal of reserpine-induced catalepsy in ip dosed Swiss albino (CD1) mouse; format: functional
# Procedure, shortened: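 Male Swiss albino CD1 mice, 5 weeks old, got reserpine 5 mg/kg ip, then α-MTM 250 mg/kg ip 17 h later, then the test drug ip 4 h after that. Catalepsy was scored by the rubber-stopper test (time to step off the stopper). At least four doses were used, with ≥8 mice per dose. ED50 was taken from a log-probit plot of percent responders against dose.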
# Mus musculus [6] = experiment: Postural effect on caudectomized Swiss albino mouse assessed as latency to onset time of asymmetric postural effect at 34.2 mg/kg, ip; format: functional; details: route intraperitoneal; procedure, shortened: as §1
# Mus musculus [7] = experiment: Postural effect on caudectomized Swiss albino mouse assessed as time duration of asymmetric posture at 67.8 mg/kg, ip; format: functional; details: route intraperitoneal; procedure, shortened: as §2
# Mus musculus [8] = experiment: Postural effect on caudectomized Swiss albino mouse assessed as latency to onset time of asymmetric postural effect at 67.8 mg/kg, ip; format: functional; details: route intraperitoneal; procedure, shortened: as §1
# Mus musculus [9] = experiment: Postural effect on caudectomized Swiss albino mouse assessed as time duration of asymmetric posture at 45.2 mg/kg, ip; format: functional; details: route intraperitoneal; procedure, shortened: as §1
# Mus musculus [10] = experiment: Postural effect on caudectomized Swiss albino mouse assessed as time duration of asymmetric posture at 22.6 mg/kg, ip; format: functional; details: route intraperitoneal; procedure, shortened: as §1
# Mus musculus [11] = experiment: Postural effect on caudectomized Swiss albino mouse assessed as latency to onset time of asymmetric postural effect at 45.2 mg/kg, ip; format: functional; details: route intraperitoneal; procedure, shortened: as §1
# Mus musculus [12] = experiment: Postural effect on caudectomized Swiss albino mouse assessed as latency to onset time of asymmetric postural effect at 22.6 mg/kg, ip; format: functional; details: route intraperitoneal; procedure, shortened: as §1
# Mus musculus [13] = experiment: Postural effect on caudectomized Swiss albino mouse assessed as latency to onset time of asymmetric postural effect at 1 mg/kg, ip; format: functional; details: route intraperitoneal; procedure, shortened: as §1
# Mus musculus [14] = experiment: Postural effect on caudectomized Swiss albino mouse assessed as time duration of asymmetric posture at 1 mg/kg, ip; format: functional; details: route intraperitoneal; procedure, shortened: as §1
# Mus musculus [15] = experiment: Postural effect on caudectomized Swiss albino mouse assessed as latency to onset time of asymmetric postural effect at 120 mg/kg, ip; format: functional, organism-based; design: dose 120 mg/kg; procedure, shortened: as §1
# Mus musculus [16] = experiment: Postural effect on caudectomized Swiss albino mouse assessed as latency to onset time of asymmetric postural effect at 32.3 mg/kg, ip; format: functional; details: route intraperitoneal; procedure, shortened: as §1
# Mus musculus [17] = experiment: Postural effect on caudectomized Swiss albino mouse assessed as time duration of asymmetric posture at 96.9 mg/kg, ip; format: functional; details: route intraperitoneal; procedure, shortened: as §2
# Mus musculus [18] = experiment: Postural effect on caudectomized Swiss albino mouse assessed as latency to onset time of asymmetric postural effect at 96.9 mg/kg, ip; format: functional; details: route intraperitoneal; procedure, shortened: as §1
# Mus musculus [19] = experiment: Postural effect on caudectomized Swiss albino mouse assessed as time duration of asymmetric posture at 64.6 mg/kg, ip; format: functional; details: route intraperitoneal; procedure, shortened: as §2
# Mus musculus [20] = experiment: Postural effect on caudectomized Swiss albino mouse assessed as latency to onset time of asymmetric postural effect at 64.6 mg/kg, ip; format: functional; details: route intraperitoneal; procedure, shortened: as §1
# Mus musculus [21] = experiment: Postural effect on caudectomized Swiss albino mouse assessed as time duration of asymmetric posture at 32.3 mg/kg, ip; format: functional; details: route intraperitoneal; procedure, shortened: as §1
# Mus musculus [22] = experiment: Postural effect on caudectomized Swiss albino mouse assessed as latency to onset time of asymmetric postural effect at 51.9 mg/kg, ip; format: functional, organism-based; design: dose 51.9 mg/kg
# Procedure, shortened: (§3)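 Male Swiss albino Hale-Stoner mice with right caudectomy by suction, used if responsive to apomorphine 4 weeks post-lesion. Compound in 0.9% saline given ip, maximum 0.348 mmol/kg. 18 mice per compound in random groups of six, retested after 5–6 day intervals. Onset latency and duration of asymmetric posture recorded; mean ± SE from six animals.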
# Mus musculus [23] = experiment: Postural effect on caudectomized Swiss albino mouse assessed as time duration of asymmetric posture at 56 mg/kg, ip; format: functional; details: route intraperitoneal; procedure, shortened: as §2
# Mus musculus [24] = experiment: Postural effect on caudectomized Swiss albino mouse assessed as latency to onset time of asymmetric postural effect at 28 mg/kg, ip; format: functional; details: route intraperitoneal; procedure, shortened: as §1
# Mus musculus [25] = experiment: Postural effect on caudectomized Swiss albino mouse assessed as latency to onset time of asymmetric postural effect at 56 mg/kg, ip; format: functional; details: route intraperitoneal; procedure, shortened: as §1
# Mus musculus [26] = experiment: Postural effect on caudectomized Swiss albino mouse assessed as time duration of asymmetric posture at 28 mg/kg, ip; format: functional; details: route intraperitoneal; procedure, shortened: as §1
# Mus musculus [27] = experiment: Postural effect on caudectomized Swiss albino mouse assessed as latency to onset time of asymmetric postural effect at 25 mg/kg, ip; format: functional; details: route intraperitoneal; procedure, shortened: as §1
# Mus musculus [28] = experiment: Postural effect on caudectomized Swiss albino mouse assessed as time duration of asymmetric posture at 25 mg/kg, ip; format: functional; details: route intraperitoneal; procedure, shortened: as §1
# Mus musculus [29] = experiment: Postural effect on caudectomized Swiss albino mouse assessed as latency to onset time of asymmetric postural effect at 50 mg/kg, ip; format: functional; details: route intraperitoneal; procedure, shortened: as §1
# Mus musculus [30] = experiment: Postural effect on caudectomized Swiss albino mouse assessed as time duration of asymmetric posture at 50 mg/kg, ip; format: functional; details: route intraperitoneal; procedure, shortened: as §2
# Mus musculus [31] = experiment: Postural effect on caudectomized Swiss albino mouse assessed as latency to onset time of asymmetric postural effect at 102.2 mg/kg, ip; format: functional, organism-based; design: dose 102.2 mg/kg; procedure, shortened: as §3
# Mus musculus [32] = experiment: Postural effect on caudectomized Swiss albino mouse assessed as latency to onset time of asymmetric postural effect at 100.5 mg/kg, ip; format: functional, organism-based; design: dose 100.5 mg/kg; procedure, shortened: as §1
# Mus musculus [33] = experiment: Postural effect on caudectomized Swiss albino mouse assessed as time duration of asymmetric posture at 105.1 mg/kg, ip; format: functional; details: route intraperitoneal; procedure, shortened: as §1
# Mus musculus [34] = experiment: Postural effect on caudectomized Swiss albino mouse assessed as time duration of asymmetric posture at 92 mg/kg, ip; format: functional; details: route intraperitoneal; procedure, shortened: as §2
# Mus musculus [35] = experiment: Postural effect on caudectomized Swiss albino mouse assessed as latency to onset time of asymmetric postural effect at 92 mg/kg, ip; format: functional; details: route intraperitoneal; procedure, shortened: as §1
# Mus musculus [36] = experiment: Reversal of reserpine-induced catalepsy in Swiss albino (CD1) mouse at 0.348 mmol/kg, ip; format: functional, organism-based
# Mus musculus [37] = experiment: Postural effect on caudectomized Swiss albino mouse assessed as time duration of asymmetric posture at 78.9 mg/kg, ip; format: functional; details: route intraperitoneal; procedure, shortened: as §2
# Mus musculus [38] = experiment: Postural effect on caudectomized Swiss albino mouse assessed as latency to onset time of asymmetric postural effect at 26.3 mg/kg, ip; format: functional, organism-based; design: dose 26.3 mg/kg; procedure, shortened: as §1
# Mus musculus [39] = experiment: Postural effect on caudectomized Swiss albino mouse assessed as latency to onset time of asymmetric postural effect at 52.6 mg/kg, ip; format: functional, organism-based; design: dose 52.6 mg/kg; procedure, shortened: as §1
# Mus musculus [40] = experiment: Postural effect on caudectomized Swiss albino mouse assessed as latency to onset time of asymmetric postural effect at 78.9 mg/kg, ip; format: functional; details: route intraperitoneal; procedure, shortened: as §1
# Mus musculus [41] = experiment: Postural effect on caudectomized Swiss albino mouse assessed as latency to onset time of asymmetric postural effect at 105.1 mg/kg, ip; format: functional; details: route intraperitoneal; procedure, shortened: as §1
compound,measurement,setting,value
CCCCNCCc1ccc(O)c(O)c1,Activity,Mus musculus [1],inactive
CCCCCN(CCC)CCc1ccc(O)c(O)c1.Cl,Time,Mus musculus [2],20.6 min
same,Time,Mus musculus [3],17.4 min
same,Time,Mus musculus [4],4.2 min
same,ED50,Mus musculus [5],8.7 mg/kg
same,Time,Mus musculus [6],3.7 min
CCCN(CC)CCc1ccc(O)c(O)c1.Cl,Time,Mus musculus [7],11.2 min
same,Time,Mus musculus [8],3.6 min
same,Time,Mus musculus [9],6.3 min
same,Time,Mus musculus [10],2.3 min
same,ED50,Mus musculus [5],33 mg/kg
same,Time,Mus musculus [11],3.2 min
same,Time,Mus musculus [12],3.2 min
CN1CCc2cccc3c2[C@H]1Cc1ccc(O)c(O)c1-3.CN1CCc2cccc3c2[C@H]1Cc1ccc(O)c(O)c1-3.Cl.Cl.O [APOMORPHINE HYDROCHLORIDE],Time,Mus musculus [13],4.6 min
same,Time,Mus musculus [14],12.8 min
same,ED50,Mus musculus [5],0.11 mg/kg
CCCN(C)CCc1ccc(O)c(O)c1.Cl,Activity,Mus musculus [15],Active
same,ED50,Mus musculus [5],55 mg/kg
Br.CCCCN(CCCC)C1CCc2cc(O)c(O)cc2C1 (configuration not stated),Time,Mus musculus [16],1 min
same,Time,Mus musculus [17],13.7 min
same,Time,Mus musculus [18],4.1 min
same,Time,Mus musculus [19],8.8 min
same,Time,Mus musculus [20],5.3 min
same,ED50,Mus musculus [5],44 mg/kg
same,Time,Mus musculus [21],1.6 min
Oc1ccc(CCN(CCc2ccccc2)CCc2ccccc2)cc1O,Activity,Mus musculus [22],inactive
CCCN(CCc1ccc(O)c(O)c1)Cc1ccccc1.Cl,Time,Mus musculus [23],26.6 min
same,Time,Mus musculus [24],5.2 min
same,Time,Mus musculus [25],5.7 min
same,Time,Mus musculus [26],7.8 min
same,ED50,Mus musculus [5],21 mg/kg
CCCCN(CCC)CCc1ccc(O)c(O)c1.Cl,Time,Mus musculus [27],3.7 min
same,Time,Mus musculus [28],6.4 min
same,Time,Mus musculus [29],3.7 min
same,Time,Mus musculus [30],25.8 min
same,ED50,Mus musculus [5],8.6 mg/kg
Oc1ccc(CCNCCc2ccccc2)cc1O,Activity,Mus musculus [31],inactive
CCCCCN(CCCC)CCc1ccc(O)c(O)c1,Activity,Mus musculus [32],inactive
CCC(C)N(CCc1ccc(O)c(O)c1)C(C)CC.Cl (configuration not stated),Time,Mus musculus [33],10.8 min
same,Time,Mus musculus [34],7 min
same,Time,Mus musculus [35],5.2 min
same,Activity,Mus musculus [36],inactive
same,Time,Mus musculus [37],7 min
same,Activity,Mus musculus [38],inactive
same,Activity,Mus musculus [39],inactive
same,Time,Mus musculus [40],1.8 min
same,Time,Mus musculus [41],5 min
